# Assays:
# Details in all cases: in vivo
# Rattus norvegicus [1] = assay: Nephrotoxicity in Sprague-Dawley rat assessed as occurrence of mild protein/cellular casts in proximal tubule at 20 mg/kg, iv every 8 hrs for 7 days; format: toxicity, organism-based; parameters: dose 20 mg/kg, route intravenous
# In short: (§1)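 Sprague-Dawley rats (6 to 8 weeks old) were dosed for 7 days via a jugular vein cannula at 20 mg/kg/8 h (n = 9) or 30 mg/kg/12 h (n = 11), with a saline placebo group (n = 8). Kidneys were examined histologically post mortem by a blinded histologist. Lesion severity was graded 1+ (mild), 2+ (moderate) or 3+ (severe), and the number of animals showing each lesion was counted.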
# Rattus norvegicus [2] = assay: Nephrotoxicity in Sprague-Dawley rat assessed as occurrence of mild nuclear pyknosis at 30 mg/kg, iv every 12 hrs for 7 days; format: toxicity, organism-based; parameters: dose 30 mg/kg, route intravenous; in short: as §1
# Rattus norvegicus [3] = assay: Nephrotoxicity in Sprague-Dawley rat assessed as occurrence of mild interstitial nephritis at 30mg/kg, iv every 12 hrs for 7 days; format: toxicity, organism-based; in short: as §1
# Rattus norvegicus [4] = assay: Toxicity in Sprague-Dawley rat assessed as effect on water consumption at 30 mg/kg, iv every 12 hrs for 7 days; format: organism-based; parameters: dose 30 mg/kg, route intravenous
# In short: (§2)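 Daily cage-side observations covered food and water intake, body weight, body surface temperature and general well-being. Sprague-Dawley rats (6 to 8 weeks old) were dosed via a jugular vein cannula for 7 days, with a saline placebo control. Groups were compared by analysis of variance.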
# Rattus norvegicus [5] = assay: Toxicity in Sprague-Dawley rat assessed as effect on body surface temperature at 30 mg/kg, iv every 12 hrs for 7 days; format: organism-based; parameters: dose 30 mg/kg, route intravenous; in short: as §2
# Rattus norvegicus [6] = assay: Nephrotoxicity in Sprague-Dawley rat assessed as occurrence of severe nuclear pyknosis at 150 mg/kg, iv every 12 hrs for 7 days; format: toxicity, organism-based; parameters: dose 150 mg/kg, route intravenous
# Rattus norvegicus [7] = assay: Nephrotoxicity in Sprague-Dawley rat assessed as occurrence of severe pallor of outer stripe of proximal tubule at 30 mg/kg, iv every 12 hrs for 7 days; format: toxicity, organism-based; parameters: dose 30 mg/kg, route intravenous; in short: as §1
# Rattus norvegicus [8] = assay: Toxicity in Sprague-Dawley rat assessed as effect on water consumption at 20 mg/kg, iv every 8 hrs for 7 days; format: organism-based; parameters: dose 20 mg/kg, route intravenous; in short: as §2
# Rattus norvegicus [9] = assay: Nephrotoxicity in Sprague-Dawley rat assessed as occurrence of severe protein/cellular casts in proximal tubule at 150 mg/kg, iv every 12 hrs for 7 days; format: toxicity, organism-based; parameters: dose 150 mg/kg, route intravenous
# Rattus norvegicus [10] = assay: Toxicity in Sprague-Dawley rat assessed as effect on food uptake at 20 mg/kg, iv every 8 hrs for 7 days; format: organism-based; parameters: dose 20 mg/kg, route intravenous; in short: as §2
# Rattus norvegicus [11] = assay: Nephrotoxicity in Sprague-Dawley rat assessed as occurrence of moderate protein/cellular casts in proximal tubule at 30 mg/kg, iv every 12 hrs for 7 days; format: toxicity, organism-based; parameters: dose 30 mg/kg, route intravenous; in short: as §1
# Rattus norvegicus [12] = assay: Neurotoxicity in Sprague-Dawley rat assessed as effect on motor control at 30 mg/kg, iv every 12 hrs for 7 days; format: toxicity, organism-based; parameters: dose 30 mg/kg, route intravenous
# In short: (§3)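 Motor control was tested daily by requiring each rat to walk for 5 min on a rotarod treadmill. Sprague-Dawley rats (6 to 8 weeks old) were dosed via a jugular vein cannula for 7 days, with a saline placebo control.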
# Rattus norvegicus [13] = assay: Nephrotoxicity in Sprague-Dawley rat assessed as occurrence of severe intracellular mineralization at 150 mg/kg, iv every 12 hrs for 7 days; format: toxicity, organism-based; parameters: dose 150 mg/kg, route intravenous
# Rattus norvegicus [14] = assay: Nephrotoxicity in Sprague-Dawley rat assessed as occurrence of severe cortical proximal convoluted tubule necrosis at 150 mg/kg, iv every 12 hrs for 7 days; format: toxicity, organism-based; parameters: dose 150 mg/kg, route intravenous
# Rattus norvegicus [15] = assay: Nephrotoxicity in Sprague-Dawley rat assessed as occurrence of mild protein/cellular casts in proximal tubule at 30 mg/kg, iv every 12 hrs for 7 days; format: toxicity, organism-based; parameters: dose 30 mg/kg, route intravenous; in short: as §1
# Rattus norvegicus [16] = assay: Neurotoxicity in Sprague-Dawley rat assessed as effect on forelimb grip strength at 30 mg/kg, iv every 12 hrs for 7 days; format: toxicity, organism-based; parameters: dose 30 mg/kg, route intravenous
# In short: (§4)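 Forelimb grip strength was tested daily using a horizontal retort stand. Each rat had to hang from the horizontal beam holding its own body weight to pass. Rats (Sprague-Dawley, 6 to 8 weeks old) were dosed via a jugular vein cannula for 7 days, with a saline placebo control.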
# Rattus norvegicus [17] = assay: Nephrotoxicity in Sprague-Dawley rat assessed as occurrence of mild cortical proximal convoluted tubule necrosis at 30 mg/kg, iv every 12 hrs for 7 days; format: toxicity, organism-based; parameters: dose 30 mg/kg, route intravenous; in short: as §1
# Rattus norvegicus [18] = assay: Neurotoxicity in Sprague-Dawley rat assessed as effect on forelimb grip strength at 20 mg/kg, iv every 8 hrs for 7 days; format: toxicity, organism-based; parameters: dose 20 mg/kg, route intravenous; in short: as §4
# Rattus norvegicus [19] = assay: Neurotoxicity in Sprague-Dawley rat assessed as effect on motor control at 20 mg/kg, iv every 8 hrs for 7 days; format: toxicity, organism-based; parameters: dose 20 mg/kg, route intravenous; in short: as §3
# Rattus norvegicus [20] = assay: Neurotoxicity in Sprague-Dawley rat assessed as decreased locomotor activity at 30 mg/kg, iv every 12 hrs for 6 days relative to control; format: toxicity, organism-based; parameters: dose 30 mg/kg, route intravenous
# In short: (§5)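 Locomotor activity was recorded daily with a photobeam activity meter as part of a functional screening battery. Sprague-Dawley rats (6 to 8 weeks old) received 30 mg/kg/12 h via a jugular vein cannula for 7 days (n = 11), compared with saline placebo (n = 8). The treatment day was reported for each comparison.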
# Rattus norvegicus [21] = assay: Nephrotoxicity in Sprague-Dawley rat assessed as occurrence of moderate cortical proximal convoluted tubule necrosis at 30 mg/kg, iv every 12 hrs for 7 days; format: toxicity, organism-based; parameters: dose 30 mg/kg, route intravenous; in short: as §1
# Rattus norvegicus [22] = assay: Toxicity in Sprague-Dawley rat assessed as effect on body surface temperature at 20 mg/kg, iv every 8 hrs for 7 days; format: organism-based; parameters: dose 20 mg/kg, route intravenous; in short: as §2
# Rattus norvegicus [23] = assay: Nephrotoxicity in Sprague-Dawley rat assessed as occurrence of severe protein/cellular casts in proximal tubule at 30 mg/kg, iv every 12 hrs for 7 days; format: toxicity, organism-based; parameters: dose 30 mg/kg, route intravenous; in short: as §1
# Rattus norvegicus [24] = assay: Toxicity in Sprague-Dawley rat assessed as effect on food uptake at 30 mg/kg, iv every 12 hrs for 7 days; format: organism-based; parameters: dose 30 mg/kg, route intravenous; in short: as §2
# Rattus norvegicus [25] = assay: Neurotoxicity in Sprague-Dawley rat assessed as decreased locomotor activity at 30 mg/kg, iv every 12 hrs for 2 days relative to control; format: toxicity, organism-based; parameters: dose 30 mg/kg, route intravenous; in short: as §5
sequence,measurement,setting,value
COLISTIMETHATE SODIUM,Activity,Rattus norvegicus [1],Toxic
same,Activity,Rattus norvegicus [2],Toxic
same,Activity,Rattus norvegicus [3],Toxic
same,Activity,Rattus norvegicus [4],Non-toxic
same,Activity,Rattus norvegicus [5],Non-toxic
same,Activity,Rattus norvegicus [6],Toxic
same,Activity,Rattus norvegicus [7],Toxic
same,Activity,Rattus norvegicus [8],Non-toxic
same,Activity,Rattus norvegicus [9],Toxic
same,Activity,Rattus norvegicus [10],Non-toxic
same,Activity,Rattus norvegicus [11],Toxic
same,Activity,Rattus norvegicus [12],Non-toxic
same,Activity,Rattus norvegicus [13],Toxic
same,Activity,Rattus norvegicus [14],Toxic
same,Activity,Rattus norvegicus [15],Toxic
same,Activity,Rattus norvegicus [16],Non-toxic
same,Activity,Rattus norvegicus [17],Toxic
same,Activity,Rattus norvegicus [18],Non-toxic
same,Activity,Rattus norvegicus [19],Non-toxic
same,Activity,Rattus norvegicus [20],Toxic
same,Activity,Rattus norvegicus [21],Toxic
same,Activity,Rattus norvegicus [22],Non-toxic
same,Activity,Rattus norvegicus [23],Toxic
same,Activity,Rattus norvegicus [24],Non-toxic
same,Activity,Rattus norvegicus [25],Toxic

# Reference: ChEMBL document CHEMBL1255273, “Subacute toxicity of colistin methanesulfonate in rats: comparison of various intravenous dosage regimens” (Antimicrob Agents Chemother, 2008)
